Laboratory results: the EternaBench riboswitch data

Tested on: MS2 coat protein
Assay: apparent Kd, MS2 coat protein; higher = weaker binding; RNA-MaP array
Outline: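 Designed RNAs were produced on an Illumina sequencing chip by transcription of sequenced DNA templates. Binding to fluorescently labeled MS2 coat protein (1.5 nM to 3 μM) was measured at room temperature with or without input ligand. The apparent Kd is the median of per-cluster binding-curve fits. Designs were excluded when measured on fewer than 10 clusters.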

[1] = designed as: ON switch for flavin mononucleotide, no ligand
[2] = ligand present: flavin mononucleotide, designed as: ON switch for flavin mononucleotide
[3] = designed as: OFF switch for flavin mononucleotide, no ligand
[4] = ligand present: flavin mononucleotide, designed as: OFF switch for flavin mononucleotide
[5] = designed as: OFF switch for theophylline, no ligand
[6] = ligand present: theophylline, designed as: OFF switch for theophylline

Sequence	apparent Kd [3]	apparent Kd [4]	other results
UAUUUUGCGAAGAAGGAAGCCUCACUGGAAUGCUUAGGAUAUUCUCGCGUGGAGCACAUGCACAUGAGGAUCACCCAUGUACCG	–	–	apparent Kd [1]: 28.7 nM; apparent Kd [2]: 20.1 nM
AACACGCUGGUAGGAUAUUACAACAUGAUGACUCGUCCAAGAAACAACAUGAGGAUCACCCAUGUUAAGAAGGACCACAAGAAA	7.13 nM	7.92 nM	–
GUUGCCCAGCGAGGAUAUGUGAACCGGCUGCUCACAGAAGGCGCAAAUGAUUUUCAUUAUUCCCGACAUGAGGAUCACCCAUGU	21.9 nM	16.3 nM	–
ACAUGAGGAUCACCCAUGUGGUCGGCUAUCUACCCAAUGGGCGAGGAUAUCGAGGCAAGAUAAUUCGAGAAGGCGCGUAAGAUA	101 nM	47.4 nM	–
AGAGAAAAGUAACAUGAGGAUCACCCAUGUAUCCCACGAGUCAGAAGGAGCGGGUUGAUACGAGGCUAGGAUAUGAAGAGUCAU	–	–	apparent Kd [1]: 153 nM; apparent Kd [2]: 98.7 nM
GAUCAACAUGAGGAUCACCCAUGUUAGGAUAUCACACCGGAAAGUGAAAUGCUUUUCUUGAGAAGGAACAAGGC	7.91 nM	7.28 nM	–
GAGUGGUAAGGAUAUAAUACGAAUACGGUGAAACCCGGCGUUUAGAAGGUACAUGAGGAUCACCCAUGUGAUUA	13.2 nM	13.8 nM	–
GCACGGAAAGGAUAUACAUGAGGAUCACCCAUGUUUCUUCUCAGGGCAAUUACCACAUGUAGAAGGUUCUCCAG	29.4 nM	39.8 nM	–
CAUCAGAGUGUCAGGAUAUGUUCAAAUAACUCGGGACAGAAGGGACAUGAGGAUCACCCAUGUGCAUAAAUUUA	18.4 nM	46.9 nM	–
UGCAAUGGGUGAGGAUAUACCCACACACAUGAGGAUCACCCAUGUUUCACAAAGGUGAUGACGCGGUAGAAGGCACAAUCCACU	–	–	apparent Kd [1]: 268 nM; apparent Kd [2]: 98.1 nM
CCGCCACGUCAAGGAUAUGCACGGGAGCCCGUAGCAGAAGGUGAGGCGAACGCCAUCCCACAUGAGGAUCACCCAUGUACGGGC	–	–	apparent Kd [1]: 786 nM; apparent Kd [2]: 202 nM
AUGAAACAUGAGGAUCACCCAUGUGAGGAUAUGGUCUCGAACAAAAUACAAACACCAUCCAGAAGGCACAUGAA	29.8 nM	27.7 nM	–
CUGAGGUUAGGAUAUCUUCUGUUAUCUUCACGAUGAUAAACAGAGAAGGAACAUGAGGAUCACCCAUGUGGUCU	135 nM	99.8 nM	–
CUCGAGUCAGGAUAUAUUAACAGAACUUCCUAAAUGGACGAAUAGAAGGGACAUGAGGAUCACCCAUGUUUGGC	11.8 nM	11 nM	–
CACCAAUUUCGAGGAUAUACGGCCGGUUAACAUUCGUCUUACAUGAGGAUCACCCAUGUGUUCGCGUAGAAGGCGAUUCUUAAU	–	–	apparent Kd [1]: 35.4 nM; apparent Kd [2]: 31.2 nM
GCAGUCCUCCGAGGAUAUAUGACAAUUGACGUGAGAUGUUAGCACAUGAGGAUCACCCAUGUUUUAUAGAAGGCGGGAUAGGUU	–	–	apparent Kd [1]: 20.5 nM; apparent Kd [2]: 18.3 nM
AAAAGAAGCUGAGGAUAUUGGUUAACAUGAGGAUCACCCAUGUCGUUGGUGGAAAACACCUGACGCAAGAAGGCAGACACUUAU	–	–	apparent Kd [1]: 15.7 nM; apparent Kd [2]: 7.81 nM
CACAUGAGGAUCACCCAUGUCUACGAAAGAUGUAGGGAAAAGAGAAGGUGGAGGGAACUGCCAGCCAAGGAUAUCUGCACUCGA	31.8 nM	33.3 nM	–
CCGAGGGUAGGAUAUUAGCACUUCUACAUGAGGAUCACCCAUGUACCUCAUCAUGAUGCCUAAGAAGGACCAGUGU	65.7 nM	158 nM	–
ACUCAACAUGAGGAUCACCCAUGUACUCCAAACAAAGGAUAUUGUGAGUUAAUAUGCAUGCAAGAAGGUUGGUUCA	–	–	apparent Kd [1]: 42.8 nM; apparent Kd [2]: 36.3 nM
CGUCAGUAAGGAUAUACCCGCACUUAACACGAGCGUCGUCGGUAGAAGGUACAUGAGGAUCACCCAUGUAGAAA	7.84 nM	8.95 nM	–
CUUUACUGAGGAUAUACGCAGAUCUAGAUAUCGUAAUACGAACAUGAGGAUCACCCAUGUAGAAGGCAGGCCGA	12.4 nM	24.1 nM	–
CAAUGGCAGUUGCAGGAUAUUCGGCCGGACACAUGAGGAUCACCCAUGUAGGUUCUCCCAUGGAUGAAGAAGGGCACAACAGAAAC	–	–	apparent Kd [1]: 134 nM; apparent Kd [2]: 66.4 nM
GUAUGUGGUGAGGAUAUCCACCCGCGGGUAUAUGGAGAAGGCACUACAUGAGGAUCACCCAUGUUAACUUGCCA	10.1 nM	31.8 nM	–
CGCAAUUCCUGAGGAUAUUGGCAGCGACAUGAGGAUCACCCAUGUGACCAUUUGGUGUUUUGUGUCAAGAAGGCAGCCCAUGAG	44.9 nM	33.8 nM	–
GGUGUUCCUCUAGGAUAUAGCGAUACAUGAGGAUCACCCAUGUUACUCCAGCGCGGCGGAUCGCUCUAGAAGGAGACAUAGCCA	75.1 nM	53.4 nM	–
GUCCACGUCCAAGGAUAUAAUACGAUACAUGAGGAUCACCCAUGUAAGGAGUGUAGAGUACGAUGUUAGAAGGUGGCAUUGCAG	11.9 nM	11.1 nM	–
UACUCGACUUAGAAGGGUUUGUGGACAGCCAGUGGCGUGCGUACAUGAGGAUCACCCAUGUCUCAACAGGAUAUAAGCAUUAGC	35 nM	27 nM	–

Sequence	apparent Kd [3]	apparent Kd [4]	other results
GUGAAACAUGAGGAUCACCCAUGUUAGGAUAUAACGCGACGGCAGGGAUCUGCGCUACUUAGAAGGAACGGGAC	11.5 nM	9.73 nM	–
GUCGCAAUCCAGAAGGACGGGCUUGGCGAGUACGUAGGAUAUGGCAGUCACAUGAGGAUCACCCAUGUCAGGAAUUUAAUCAGG	–	–	apparent Kd [1]: 53.8 nM; apparent Kd [2]: 21.7 nM
GAACGUAGAGGAUAUACGACAAUGCACUGAUCGACGAGUACACAUGAGGAUCACCCAUGUAGAAGGCUAGGAAU	7.28 nM	6.45 nM	–
UCGAUAAGAGGAUAUACGUGAUAGUUCUCCUCCCUAUGACUACAUGAGGAUCACCCAUGUAGAAGGCUUAACGG	6.31 nM	6.54 nM	–
GAGAGGAGGGAGAAGGAGAUAGUCUUCGGCAAUCUAGGAUAUCCACGUAGGGAAUCUCACAUGAGGAUCACCCAUGUUCAGCCG	34.8 nM	31.7 nM	–
AGUAAAAGAGGAUAUACAUGAGGAUCACCCAUGUUGGCGCAGACAAUCGAUGCAUCGAGUAGAAGGCUUUCAAU	21.3 nM	17.1 nM	–
UGGACGCAACGAGCACGAGGUCGGCAGCUACGAGGACCGGUACGGCCGCCACUCGAGUUACGACAUGAGGAUCACCCAUGUAAGG	–	–	apparent Kd (designed as: OFF switch for tryptophan, no ligand): 41.6 nM; apparent Kd (ligand present: tryptophan, designed as: OFF switch for tryptophan): 178 nM
GGGAAACUCUACACUCACAACACAUGAGGAUCACCCAUGUUAAGAAGGUUCAGAACGGGCAAUCGAAAGGAUAUUAGGAUGGCU	10.7 nM	10.2 nM	–
UCACUACAGUAGAAGGUAGGUACAUGAGGAUCACCCAUGUGGUAGGGAGAUUUACACUGUUUCGCUAAGGAUAUACUGGCCAAU	207 nM	125 nM	–
AUCAAUCUAGGAUAUACAUGAGGAUCACCCAUGUCUUCAACCAAGGGCUCCACGACCUGUAGAAGGAGACAAAA	27 nM	22 nM	–
AGGAAUAAGACAGGAUAUCGUAAAAUAUAAAACCGAGAAGGGUCACAUGAGGAUCACCCAUGUGUUCCAACGGUGAUCCCUAGA	64.9 nM	68.2 nM	–
UUCUUACAUGAGGAUCACCCAUGUCUACACCCUACAGGAUAUGAUGCGGUGAAGACCAAUUCAGAAGGGUAAGGUC	–	–	apparent Kd [1]: 84.1 nM; apparent Kd [2]: 22.9 nM
CAAGCGCAUAAGUACGCAACUACAUGAGGAUCACCCAUGUGAAGAAGGGCACAUCUAUCCCACGUGCAGGAUAUUCUCCAAUUU	–	–	apparent Kd [1]: 44.8 nM; apparent Kd [2]: 51 nM
UUGGAUGAAGGAGUGAAAAGCAACUCAGAUACCAGUCUGAGUAAUGACCCUUGGCAGCUGAGAACAUGAGGAUCACCCAUGUGAC	–	–	apparent Kd [5]: 15.2 nM; apparent Kd [6]: 32.2 nM
GGGAGAGAGGUCAGGAUAUUGCGGCGAAAUGCAGUCAAGAAGGGACAUGAGGAUCACCCAUGUACAUCAAGAGC	6.38 nM	10.4 nM	–
AGAGCGAAUCUAACAUGAGGAUCACCCAUGUGUUAUGUUCACGAGGAUAUGUAGUCACUUAGGCGACAGAAGGCGUUCCAAGUA	29.3 nM	22 nM	–
GGUGAAUUAGUGAGGAUAUGAUAGACAAACAAAAUACAGAAGGCACAUGAGGAUCACCCAUGUGACGGAGAGAA	6.31 nM	5.93 nM	–
CCUAUUCCUACGGAUACCAGACGAUCCGUGGCGUGUGUGAACAUGAGGAUCACCCAUGUAGUCCCUUGGCAGCCGAUGCGGGUAA	–	–	apparent Kd [5]: 34.3 nM; apparent Kd [6]: 132 nM
CUGCCACAGAUAGAUACCAGAGGCGUGCAAGCUACAGCUCACAUGAGGAUCACCCAUGUUCUCCCUUGGCAGCUACGGUGUAAGG	–	–	apparent Kd [5]: 16.6 nM; apparent Kd [6]: 17.4 nM
UUGCAUUCUAAUCCUCUUACGACAUGAGGAUCACCCAUGUGUCAGGAUAUUCGAGAAGGAGCGACGAAGAAGGGACUAAUACAC	40.7 nM	32.8 nM	–
UGUCAAUCGCCGGAUACCAGCCUAACUGAAGGAAAUCUAAACAUGAGGAUCACCCAUGUAGGCCCUUGGCAGCCGAGUAAGUACA	–	–	apparent Kd [5]: 40.3 nM; apparent Kd [6]: 125 nM
AAAAGGAUGAUAGGAUAUCAUAACAUGAGGAUCACCCAUGUACAGACGCAACGCUAAACUAGACAUGAGAAGGAUCACAAAACA	–	–	apparent Kd [1]: 179 nM; apparent Kd [2]: 82.2 nM
GGUCUGCCAUUUCAGGAUAUGCUCAGUGCAACAUGAGGAUCACCCAUGUCAGGCUCGAACGACUCGCAGAAGGGAAGUCACGGAUG	–	–	apparent Kd [1]: 102 nM; apparent Kd [2]: 61.4 nM
UAAAACAUGAGGAUCACCCAUGUAUUGAGUCGAGGACCGGUACGGCCGCCACUCGGCAAUAAUAACGACGCAUAGCAUGUAGGAA	–	–	apparent Kd (designed as: ON switch for tryptophan, no ligand): 12.7 nM; apparent Kd (ligand present: tryptophan, designed as: ON switch for tryptophan): 14.5 nM
AACAUGAGGAUCACCCAUGUAGGUACUUCUCGACGGCCUACAAGAAGGUGUUGUAAAGUCAAGAACAAGGAUAUUGUGAUGGCU	555 nM	371 nM	–
GAUAUGGUGGCUCAGGAUAUGCAAGGCUUAACAUGAGGAUCACCCAUGUUAUUUAAUGUGCAAGCGCAGAAGGGAGCUUGGCAAAA	–	–	apparent Kd [1]: 9.39 nM; apparent Kd [2]: 5.53 nM
CUGGUUGUCAAAGGAUAUAAACGAUCACAUGAGGAUCACCCAUGUCUCCCUAUGUUAAUAAGCGCUUAGAAGGUUGAGCCAGCC	31.3 nM	34.4 nM	–
